Data from ChEMBL document CHEMBL4673177, “Structure-activity relationships of sulfonamides derived from carvacrol and their potential for the treatment of Alzheimer''s disease” (RSC Med Chem, 2020).
Calls of active or inactive are those of the source. The rule behind the calls is not given here.

Legend:
Mus musculus [1] = assay: Anxiolytic-like activity in STZ-induced mouse model of Alzheimer's disease assessed as open arm time permanency at 30 mg/kg, ip treated from 3 to 12 days starting from 3 days post initial STZ stimulation and measured on day 14 by elevated plus maze test (reference value: 37.6%); format: functional; settings: time 3-12 day
[2] = Effect on behavioral activity in STZ-induced mouse model of Alzheimer's disease assessed as rearing at 30 mg/kg, ip treated from 3 to 12 days by open field test (reference value: 53.60 +/- 1.62); format: ADME, organism-based; settings: in vivo, time 3-12 day
Mus musculus [3] = assay: Antialzheimer activity in streptozotocin-induced mouse model of memory impairment assessed as median time of avoidance latency descent at 30 mg/kg, ip treated from 3 to 12 days starting from 3 days post initial STZ stimulation and measured on day 16 by avoidance test (reference value: 14 sec); format: functional; settings: time 3-12 day
Procedure, shortened: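 3-month-old female mice (25.0–30.0 g), STZ given i.c.v. as 3 μL of 2.5 mg mL-1 solution, repeated after 48 h. Vehicle or compound dosed i.p. until day 12. Training: shock 0.4 mA for 2 s on stepping down from the platform. Next-day test session without shock; descent latency timed. Reported as median with interquartile interval. N = 8–10 per group.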

Mus musculus [4] = assay: Anxiolytic-like activity in STZ-induced mouse model of Alzheimer's disease assessed as open arm frequency at 30 mg/kg, ip treated from 3 to 12 days starting from 3 days post initial STZ stimulation and measured on day 14 by elevated plus maze test (reference value: 51.17%); format: functional; settings: time 3-12 day
Mus musculus [5] = assay: Antioxidant activity in STZ-induced mouse model of Alzheimer's disease assessed as increase in GSH level in brain at 30 mg/kg, ip treated from 3 to 12 days starting from 3 days post initial STZ stimulation and measured on day 17 by spectrophotometric method; format: functional, organism-based; settings: time 3-12 day
Procedure, shortened: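 Brains collected one day after the last behavioural test, homogenized in phosphate buffer pH 7.4 and spun at 3000g for 15 min. Whole-brain GSH in the supernatant measured by a modified Beutler method, absorbance at 412 nm. Quantified against a GSH standard curve (5–50 μg); expressed as nmol GSH/mg protein.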

[6] = Effect on locomotory activity in STZ-induced mouse model of Alzheimer's disease assessed as number of crossing 30 mg/kg, ip treated from 3 to 12 days by open field test (reference value: 114.00 +/- 3.12); format: organism-based; settings: in vivo, time 3-12 day
Mus musculus [7] = assay: Antioxidant activity in STZ-induced mouse model of Alzheimer's disease assessed as reduction in TBARS level in brain at 30 mg/kg, ip treated from 3 to 12 days starting from 3 days post initial STZ stimulation and measured on day 17 by spectrophotometric method; format: functional, organism-based; settings: time 3-12 day
Procedure, shortened: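 After the final behavioural test, brain homogenate (phosphate buffer pH 7.4, 3000g for 15 min) used for TBARS. The mixture was vortexed and centrifuged at 4000g for 10 min. The organic layer was read at 532 nm.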

Acetylcholinesterase = Acetylcholinesterase (Homo sapiens, UniProt P22303); assay: Inhibition of AChE (unknown origin) using acetylthiocholine iodide as substrate preincubated for 15 mins followed by substrate addition and measured after 30 mins by Ellman's method
Chain of Acetylcholinesterase (P22303 whole entry): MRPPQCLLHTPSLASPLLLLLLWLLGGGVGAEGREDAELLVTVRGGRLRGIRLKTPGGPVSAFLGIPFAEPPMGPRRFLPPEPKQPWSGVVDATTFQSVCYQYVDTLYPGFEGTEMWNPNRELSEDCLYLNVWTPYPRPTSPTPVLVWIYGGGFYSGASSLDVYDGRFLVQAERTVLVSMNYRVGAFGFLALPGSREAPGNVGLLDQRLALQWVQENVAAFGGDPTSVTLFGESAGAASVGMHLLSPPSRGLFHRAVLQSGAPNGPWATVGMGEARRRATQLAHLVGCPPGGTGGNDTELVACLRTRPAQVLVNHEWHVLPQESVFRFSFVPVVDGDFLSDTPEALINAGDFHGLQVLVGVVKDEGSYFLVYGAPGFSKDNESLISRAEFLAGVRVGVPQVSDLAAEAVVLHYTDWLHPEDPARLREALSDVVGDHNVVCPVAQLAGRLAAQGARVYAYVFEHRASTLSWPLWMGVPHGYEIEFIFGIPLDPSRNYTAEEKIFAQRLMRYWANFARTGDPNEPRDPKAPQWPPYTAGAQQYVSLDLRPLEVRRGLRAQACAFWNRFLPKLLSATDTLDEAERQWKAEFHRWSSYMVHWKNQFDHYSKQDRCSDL

[8] = Effect on behavioral activity in STZ-induced mouse model of Alzheimer's disease assessed as rearing at 0.5 mg/kg, ip treated from 3 to 12 days by open field test (reference value: 53.60 +/- 1.62); format: organism-based; settings: in vivo, time 3-12 day
Mus musculus [9] = assay: Anxiolytic-like activity in STZ-induced mouse model of Alzheimer's disease assessed as open arm frequency at 0.5 mg/kg, ip treated from 3 to 12 days starting from 3 days post initial STZ stimulation and measured on day 14 by elevated plus maze test (reference value: 51.17%); format: functional; settings: time 3-12 day
Procedure, shortened: (§1)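 Female mice given STZ i.c.v. twice (48 h apart) were treated i.p. until day 12. Each mouse was placed in the centre of the elevated plus maze facing a closed arm and observed for 5 min. N about 8–10 per group.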

Mus musculus [10] = assay: Antialzheimer activity in streptozotocin-induced mouse model of memory impairment assessed as median time of avoidance latency descent at 0.5 mg/kg, ip treated from 3 to 12 days starting from 3 days post initial STZ stimulation and measured on day 16 by avoidance test (reference value: 14 sec); format: functional; settings: time 3-12 day
Mus musculus [11] = assay: Anxiolytic-like activity in STZ-induced mouse model of Alzheimer's disease assessed as open arm time permanency at 0.5 mg/kg, ip treated from 3 to 12 days starting from 3 days post initial STZ stimulation and measured on day 14 by elevated plus maze test (reference value: 37.6%); format: functional; settings: time 3-12 day; procedure, shortened: as §1
[12] = Effect on locomotory activity in STZ-induced mouse model of Alzheimer's disease assessed as number of crossing 0.5 mg/kg, ip treated from 3 to 12 days by open field test (reference value: 114.00 +/- 3.12); format: organism-based; settings: in vivo, time 3-12 day

Row | SMILES | Activity (Mus musculus [1]) | Activity [2] | Time (Mus musculus [3]) | Activity (Mus musculus [4]) | Activity (Mus musculus [5]) | Activity [6] | Activity (Mus musculus [7]) | IC50 (Acetylcholinesterase) | Activity [8] | Activity (Mus musculus [9]) | Time (Mus musculus [10]) | Activity (Mus musculus [11]) | Activity [12]
1 | Cc1cc(S(=O)(=O)Nc2cnccn2)c(C(C)C)cc1O | 19.3% | 50.17 | 80 s | 47.7% | Active | 108.34 | Active | 7.34 µM |  |  |  |  | 
2 | COc1ccc2c3c1O[C@H]1C[C@@H](O)C=C[C@@]31CCN(C)C2 [GALANTAMINE] |  |  |  |  |  |  |  |  | 54.23 | 22.3% | 122.5 s | 6.6% | 122.5
3 | Cc1cc(S(=O)(=O)N2CCOCC2)c(C(C)C)cc1O | 14.3% | 43.8 | 116.5 s | 25.11% | Active | 116.3 | Active | 5.64 µM |  |  |  |  | 
4 | Cc1cc(S(=O)(=O)Nc2ccccc2O)c(C(C)C)cc1O | 42% | 44.56 | 107 s | 41.9% | Active | 107 | Active | 8.74 µM |  |  |  |  | 
5 | Cc1cc(S(=O)(=O)NCc2ccccn2)c(C(C)C)cc1O | 76% | 46.17 | 72 s | 69.44% |  | 102.45 |  | 6.99 µM |  |  |  |  | 
6 | Cc1cc(S(=O)(=O)NN)c(C(C)C)cc1O | 17.1% | 44.18 | 130 s | 43.31% | Active | 98.45 | Active | 9.24 µM |  |  |  |  | 
7 | Cc1ccc(C(C)C)cc1O [CARVACROL] |  |  |  |  |  |  |  | 284 µM |  |  |  |  | 
